Measurements published in ChEMBL document CHEMBL4834407, “Antiplasmodial Oleanane Triterpenoids from Terminalia albida Root Bark” (J Nat Prod, 2021).

Legend:
Staphylococcus aureus = assay: Antibacterial activity against Staphylococcus aureus ATCC6538; type: functional, organism-based
How it was run: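 S. aureus panel with doxycycline as reference drug; IC50 reported in µM.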

[1] = Cytotoxicity against human MRC5 cells measured after 7 days by MTT assay; type: cell-based; conditions: time 7 day
How it was run: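 MRC-5 human foetal lung fibroblasts; tamoxifen as positive control; IC50 reported in µM.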

Candida albicans = assay: Antifungal activity against Candida albicans ATCC59630; type: functional, organism-based
How it was run: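 C. albicans panel with flucytosine as reference drug; IC50 reported in µM.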

[2] = Selectivity index, ratio of CC50 for cytotoxicity against human MRC5 cells to IC50 for antiplasmodial activity against chloroquine-resistant plasmodium falciparum K1; type: toxicity, cell-based; conditions: read-out: Ratio CC50/IC50
How it was run: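 Ratio of the MRC-5 value (human foetal lung fibroblasts, tamoxifen as cytotoxicity control) to the P. falciparum K1 value (lactate dehydrogenase assay, chloroquine control).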

Plasmodium falciparum = assay: Antiplasmodial activity against chloroquine-resistant Plasmodium falciparum K1 measured after 72 hrs by lactate dehydrogenase assay; type: functional, organism-based; conditions: K1, 72 h
How it was run: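 In vitro lactate dehydrogenase read-out on the chloroquine-resistant P. falciparum K1 strain; chloroquine was the reference drug.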

SMILES	IC50 (Staphylococcus aureus)	CC50 at 168 h [1]	IC50 (Candida albicans)	selectivity ratio [2]	IC50 (Plasmodium falciparum)
CC1(C)CC[C@]2(C(=O)O[C@@H]3O[C@H](CO)[C@@H](O)[C@H](O)[C@H]3O)CC[C@]3(C)C(=CC(=O)[C@@H]4[C@@]5(C)C[C@@H](O)[C@H](O)[C@@](C)(CO)[C@@H]5CC[C@]43C)[C@@H]2[C@@H]1O	> 64 µM	> 64 µM	> 64 µM	> 4.6	13.9 µM
CC1(C)CC[C@]2(C(=O)O)CC[C@]3(C)C(=CC(=O)[C@@H]4[C@@]5(C)C[C@@H](O)[C@H](O)[C@@](C)(CO)[C@@H]5CC[C@]43C)[C@@H]2[C@H]1O	> 64 µM	> 64 µM	> 64 µM	> 6.3	10.1 µM
CC1(C)CC[C@]2(C(=O)O[C@@H]3O[C@H](CO)[C@@H](O)[C@H](O)[C@H]3O)CC[C@]3(C)C(=CC(=O)[C@@H]4[C@@]5(C)C[C@@H](O)[C@H](O)[C@@](C)(CO)[C@@H]5CC[C@]43C)[C@@H]2[C@H]1O	> 64 µM	> 64 µM	> 64 µM	> 5.7	11.3 µM
C[C@]1(CO)CC[C@]2(C(=O)O)CC[C@]3(C)C(=CC[C@@H]4[C@@]5(C)C[C@@H](O)[C@H](O)[C@@](C)(CO)[C@@H]5CC[C@]43C)[C@@H]2C1	> 64 µM	> 64 µM	> 64 µM	> 1.31	48.9 µM
CC1(C)CC[C@]2(C(=O)O)CC[C@]3(C)C(=CC(=O)[C@@H]4[C@@]5(C)C[C@@H](O)[C@H](O)[C@](C)(CO)[C@@H]5CC[C@]43C)[C@@H]2[C@@H]1O	> 64 µM	> 64 µM	> 64 µM	> 10.5	6.1 µM
CC1(C)C=C2C3=CC(=O)[C@@H]4[C@@]5(C)C[C@@H](O)[C@H](O)[C@@](C)(CO)[C@@H]5CC[C@@]4(C)[C@]3(C)CC[C@@]2(C(=O)O)CC1	> 64 µM	> 64 µM	> 64 µM	> 9.27	6.9 µM
CC1(C)CC[C@]2(C(=O)O)CC[C@]3(C)C(=CC(=O)[C@@H]4[C@@]5(C)C[C@@H](O)[C@H](O)[C@](C)(CO)[C@@H]5CC[C@]43C)[C@@H]2[C@H]1O	> 64 µM	> 64 µM	> 64 µM	> 10.5	6.1 µM
CC1(C)CC[C@]2(C(=O)O[C@@H]3O[C@H](CO)[C@@H](O)[C@H](O)[C@H]3O)CC[C@]3(C)C(=CC(=O)[C@@H]4[C@@]5(C)C[C@@H](O)[C@H](O)[C@](C)(CO)[C@@H]5CC[C@]43C)[C@@H]2[C@H]1O	> 64 µM	> 64 µM	> 64 µM	> 7	9.1 µM
C[C@H]1c2cccc(O)c2C(=O)C2=C(O)[C@]3(O)C(=O)C(C(N)=O)=C(O)[C@@H](N(C)C)[C@@H]3[C@@H](O)[C@@H]21 [DOXYCYCLINE]	0.28 µM				
Nc1nc(=O)[nH]cc1F [FLUCYTOSINE]			0.7 µM		
